# Reference: ChEMBL document CHEMBL1123096, “Alpha-adrenoreceptor reagents. 3. Synthesis of some 2-substituted 1,4-benzodioxans as selective presynaptic alpha 2-adrenoreceptor antagonists” (J Med Chem, 1985)
# What was measured:
# [1] = molecular target: T1, Adrenergic receptor alpha-2 (Rattus norvegicus) (UniProt P22086+P19328+P22909); test: Presynaptic antagonist activity towards alpha-2 adrenergic receptor.; assay type: functional
# Procedure, shortened: (§1)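 Vas deferens from rat or mouse; the mouse tissue was in Mg-free Krebs at 30 °C under 0.5 g tension, stimulated at 0.1 Hz, 3 ms, 100–140 V, giving a twitch of about 100 mg. […] Standard curves were run before and after the test curve.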
# [2] = molecular target: T2, Adrenergic receptor alpha-1 (Rattus norvegicus) (UniProt P15823+P23944+P43140); test: post-synaptic antagonist activity towards alpha-1 adrenergic receptor was determined. Concentration giving a dose response to phenylephrine (idazoxan=1) was reported.; assay type: functional
# Procedure, shortened: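 Rat anococcygeus, postsynaptic α1 antagonism. At least five phenylephrine concentration–response curves were run alone, then at least four with the antagonist present.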
# [3] = molecular target: Adrenergic receptor alpha (Rattus norvegicus) (UniProt P15823+P23944+P43140+P22086+P19328+P22909); test: Selectivity as ratio […] against alpha-2 receptor to that of alpha-1 receptor.; assay type: protein assay
# [4] = molecular target: T3, Adrenergic receptor alpha-2 (Rattus norvegicus, UniProt P22086+P19328+P22909); test: Alpha-2 adrenergic receptor antagonist activity in a rat vas deferens assay. Values ranges from 8.42-9.51; assay type: functional
# T3 sequence (P22086 whole entry): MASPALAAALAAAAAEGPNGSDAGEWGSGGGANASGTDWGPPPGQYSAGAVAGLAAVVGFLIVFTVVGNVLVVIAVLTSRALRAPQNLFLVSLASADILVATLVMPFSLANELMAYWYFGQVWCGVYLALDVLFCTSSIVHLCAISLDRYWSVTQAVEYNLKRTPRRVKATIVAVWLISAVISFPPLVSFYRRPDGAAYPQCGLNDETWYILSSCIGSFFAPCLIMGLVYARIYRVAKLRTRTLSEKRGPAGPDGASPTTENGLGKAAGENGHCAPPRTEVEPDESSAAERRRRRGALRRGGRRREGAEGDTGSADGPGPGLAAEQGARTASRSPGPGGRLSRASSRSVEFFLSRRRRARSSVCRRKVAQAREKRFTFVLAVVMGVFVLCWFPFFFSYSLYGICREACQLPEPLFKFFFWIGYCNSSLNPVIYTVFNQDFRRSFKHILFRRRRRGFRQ
# T3 sequence (P19328 whole entry): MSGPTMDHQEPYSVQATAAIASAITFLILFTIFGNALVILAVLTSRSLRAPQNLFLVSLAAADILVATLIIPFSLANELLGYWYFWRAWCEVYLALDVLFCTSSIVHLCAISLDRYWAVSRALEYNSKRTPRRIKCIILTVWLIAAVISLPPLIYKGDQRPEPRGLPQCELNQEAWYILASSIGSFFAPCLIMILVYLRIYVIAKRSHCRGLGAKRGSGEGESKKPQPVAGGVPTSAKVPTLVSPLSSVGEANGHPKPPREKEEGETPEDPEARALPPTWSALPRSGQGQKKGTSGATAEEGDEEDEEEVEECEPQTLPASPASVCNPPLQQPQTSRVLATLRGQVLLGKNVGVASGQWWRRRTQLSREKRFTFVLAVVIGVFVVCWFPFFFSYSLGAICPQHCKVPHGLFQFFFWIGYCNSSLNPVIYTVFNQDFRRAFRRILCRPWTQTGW
# T3 sequence (P22909 whole entry): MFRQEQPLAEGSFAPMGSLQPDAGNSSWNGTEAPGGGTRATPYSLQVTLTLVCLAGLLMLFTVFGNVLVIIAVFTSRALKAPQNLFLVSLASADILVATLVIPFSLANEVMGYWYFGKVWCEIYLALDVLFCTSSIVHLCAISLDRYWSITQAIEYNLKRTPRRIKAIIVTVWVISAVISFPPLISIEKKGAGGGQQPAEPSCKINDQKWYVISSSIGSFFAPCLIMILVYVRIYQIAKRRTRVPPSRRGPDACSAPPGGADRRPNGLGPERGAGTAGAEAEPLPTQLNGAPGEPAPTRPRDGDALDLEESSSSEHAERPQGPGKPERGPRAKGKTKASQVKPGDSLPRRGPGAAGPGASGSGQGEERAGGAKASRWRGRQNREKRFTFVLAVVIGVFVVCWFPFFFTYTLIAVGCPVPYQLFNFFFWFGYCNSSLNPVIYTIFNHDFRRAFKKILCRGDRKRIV
# Procedure, shortened: (§2)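 pA2 at presynaptic α2-adrenoreceptors in field-stimulated rat vas deferens. Tissue was held in Krebs solution (NaCl 118 mM, KCl 4.7 mM, CaCl2 2.5 mM, KH2PO4 1.2 mM, MgSO4 0.6 mM, NaHCO3 25 mM, dextrose 11.1 mM) gassed with 95% O2/5% CO2 at 30 °C. Stimulation was 3-ms pulses, 40 V, 0.1 Hz, with contractions recorded isometrically. Twitches were inhibited by clonidine (110 nM).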
# [5] = molecular target: T1, Adrenergic receptor alpha-2 (Rattus norvegicus); test: Alpha-2 adrenergic receptor antagonist activity compared to idazoxan; assay type: functional; procedure, shortened: as §1
# [6] = molecular target: T2, Adrenergic receptor alpha-1 (Rattus norvegicus); test: Alpha-1 adrenergic receptor binding activity relative to idazoxan.; assay type: protein assay
# [7] = molecular target: T4, Adrenergic receptor alpha-1 (Rattus norvegicus, UniProt P15823+P23944+P43140); test: Alpha-1 adrenergic receptor antagonist activity in a rat anococcygeus. Values ranges from 6.50-6.62; assay type: functional
# T4 sequence (P15823 whole entry): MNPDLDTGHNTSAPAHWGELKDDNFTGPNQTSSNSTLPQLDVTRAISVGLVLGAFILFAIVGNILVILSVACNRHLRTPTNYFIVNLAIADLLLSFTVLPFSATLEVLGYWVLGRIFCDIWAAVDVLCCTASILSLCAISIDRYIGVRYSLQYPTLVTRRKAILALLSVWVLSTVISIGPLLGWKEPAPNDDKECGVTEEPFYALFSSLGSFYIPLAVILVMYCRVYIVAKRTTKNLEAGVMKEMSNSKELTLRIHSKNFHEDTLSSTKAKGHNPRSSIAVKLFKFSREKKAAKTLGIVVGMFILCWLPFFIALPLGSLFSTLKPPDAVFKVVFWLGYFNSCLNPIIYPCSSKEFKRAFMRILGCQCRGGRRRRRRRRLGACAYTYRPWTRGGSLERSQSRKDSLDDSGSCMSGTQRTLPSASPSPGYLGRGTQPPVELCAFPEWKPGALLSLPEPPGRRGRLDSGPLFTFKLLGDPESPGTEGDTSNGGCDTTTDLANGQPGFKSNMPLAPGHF
# T4 sequence (P23944 whole entry): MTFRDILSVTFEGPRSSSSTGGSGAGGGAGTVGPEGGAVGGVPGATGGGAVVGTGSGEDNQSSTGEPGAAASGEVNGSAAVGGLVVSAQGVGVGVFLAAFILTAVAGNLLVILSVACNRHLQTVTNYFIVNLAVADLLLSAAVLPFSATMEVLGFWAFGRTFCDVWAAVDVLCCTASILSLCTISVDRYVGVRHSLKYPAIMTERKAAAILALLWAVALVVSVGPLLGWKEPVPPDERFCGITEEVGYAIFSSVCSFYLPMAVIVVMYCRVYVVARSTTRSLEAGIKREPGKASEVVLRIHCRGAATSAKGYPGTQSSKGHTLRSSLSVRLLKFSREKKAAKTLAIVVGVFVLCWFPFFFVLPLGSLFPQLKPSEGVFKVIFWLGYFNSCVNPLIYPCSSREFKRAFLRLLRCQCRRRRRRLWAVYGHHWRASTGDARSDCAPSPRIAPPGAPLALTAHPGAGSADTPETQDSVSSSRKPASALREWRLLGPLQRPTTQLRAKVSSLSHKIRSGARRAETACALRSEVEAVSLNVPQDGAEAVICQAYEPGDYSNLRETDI
# T4 sequence (P43140 whole entry): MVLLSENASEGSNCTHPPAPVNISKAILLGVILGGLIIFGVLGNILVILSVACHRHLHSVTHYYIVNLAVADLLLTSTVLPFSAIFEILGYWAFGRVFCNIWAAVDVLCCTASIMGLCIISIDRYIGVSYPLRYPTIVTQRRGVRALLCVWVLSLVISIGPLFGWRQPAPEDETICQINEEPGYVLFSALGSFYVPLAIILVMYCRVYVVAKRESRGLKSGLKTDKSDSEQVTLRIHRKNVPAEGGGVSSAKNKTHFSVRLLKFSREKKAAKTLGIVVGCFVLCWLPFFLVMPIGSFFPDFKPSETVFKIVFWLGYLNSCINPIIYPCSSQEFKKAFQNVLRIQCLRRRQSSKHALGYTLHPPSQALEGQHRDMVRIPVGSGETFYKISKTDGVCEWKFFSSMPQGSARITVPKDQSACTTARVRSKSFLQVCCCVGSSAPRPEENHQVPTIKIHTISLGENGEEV
# [8] = molecular target: T3, Adrenergic receptor alpha-2; test: Alpha-2 adrenergic receptor antagonist activity in a rat vas deferens assay. Values ranges from 8.54-8.87; assay type: functional, tissue-based
# [9] = molecular target: T4, Adrenergic receptor alpha-1; test: Alpha-1 adrenergic receptor antagonist activity in a rat anococcygeus. Values ranges from 6.35-6.44; assay type: functional
# [10] = molecular target: T3, Adrenergic receptor alpha-2; test: Alpha-2 adrenergic receptor antagonist activity in a rat vas deferens assay. Values ranges from 8.00-8.47; assay type: functional, tissue-based; procedure, shortened: as §2
# [11] = molecular target: T4, Adrenergic receptor alpha-1; test: Alpha-1 adrenergic receptor antagonist activity in a rat anococcygeus. Values ranges from 5.37-5.48; assay type: functional
Structure (SMILES),potency relative to idazoxan [1],Postsynaptic antagonist [2],Ratio [3],also measured
CCCCCOC1(C2=NCCN2)COc2ccccc2O1 (stereo not given),0.72,0.6,1.2,–
c1ccc2c(c1)OCC(C1=NCCN1)(C1CCCC1)O2 (stereo not given),0.015,0.4,0.04,–
C1=C(C2(C3=NCCN3)COc3ccccc3O2)CCCC1 (stereo not given),0.026,0.75,0.035,–
C=CC1(C2=NCCN2)COc2ccccc2O1 (stereo not given),1,0.3,3.3,–
CCCCC1(C2=NCCN2)COc2ccccc2O1 (stereo not given),1.5,2.2,0.68,–
C1=C(C2(C3=NCCN3)COc3ccccc3O2)CCC1 (stereo not given),0.15,0.09,1.7,–
COc1cc2c(cc1OC)OC(OC)(C1=NCCN1)CO2 (stereo not given),0.006,0.05,0.1,–
COC1(C2=NC(C)CN2)COc2ccccc2O1 (stereo not given),0.09,1,0.09,–
CCC1(C2=NCCN2)COc2ccccc2O1 (stereo not given),3,2.25,1.3,pA2 [8]: 8.87; Relative potency [5]: 1.6; Relative potency [6]: 1.2; pA2 [9]: 6.44
CC(C)C1(C2=NCCN2)COc2ccccc2O1 (stereo not given),0.024,< 0.006,–,–
C=C(C)C1(C2=NCCN2)COc2ccccc2O1.Cl (stereo not given),0.4,0.07,5.7,Relative potency [5]: 0.5; pA2 [10]: 8.21; Relative potency [6]: 0.1; pA2 [11]: 5.42
c1ccc2c(c1)OCC(OC1CCCC1)(C1=NCCN1)O2 (stereo not given),0.16,1,0.16,–
CCCCCCCC1(C2=NCCN2)COc2ccccc2O1 (stereo not given),0.9,1.1,0.85,–
CC1Oc2ccccc2OC1C1=NCCN1 (stereo not given),0.002,0.023,0.087,–
OCCCCOC1(C2=NCCN2)COc2ccccc2O1 (stereo not given),0.24,1,0.24,–

# The next lines start with results.
potency relative to idazoxan [1],Postsynaptic antagonist [2],Ratio [3],Structure (SMILES),also measured
0.023,1,0.023,c1ccc(OC2(C3=NCCN3)COc3ccccc3O2)cc1 (stereo not given),–
1,2.46,0.4,Clc1ccc(COC2(C3=NCCN3)COc3ccccc3O2)cc1 (stereo not given),–
1.2,2.1,0.57,C#CCOC1(C2=NCCN2)COc2ccccc2O1 (stereo not given),–
1.4,1,1.4,OCCOC1(C2=NCCN2)COc2ccccc2O1 (stereo not given),–
0.36,1,0.36,Clc1ccccc1COC1(C2=NCCN2)COc2ccccc2O1 (stereo not given),–
2,6,0.3,C=CCOC1(C2=NCCN2)COc2ccccc2O1 (stereo not given),pA2 [4]: 8.81; Relative potency [5]: 2; Relative potency [6]: 1.7; pA2 [7]: 6.55
0.6,4.8,0.13,COc1ccc(COC2(C3=NCCN3)COc3ccccc3O2)cc1 (stereo not given),–
1,8.8,0.14,c1ccc(CCOC2(C3=NCCN3)COc3ccccc3O2)cc1 (stereo not given),–
0.04,0.026,1.6,c1ccc(C2(C3=NCCN3)COc3ccccc3O2)cc1 (stereo not given),–
0.2,1,0.2,COCCOC1(C2=NCCN2)COc2ccccc2O1 (stereo not given),–
0.35,0.2,1.75,Cc1cccc(OC2(C3=NCCN3)COc3ccccc3O2)c1 (stereo not given),–
1.7,2.3,0.75,COc1ccccc1COC1(C2=NCCN2)COc2ccccc2O1 (stereo not given),–
0.34,2,0.17,COc1ccc(OC2(C3=NCCN3)COc3ccccc3O2)cc1 (stereo not given),–
